Published values pooled from the literature.
Each line is one published result; the experiments were not run side by side.
OPRL1: Nociceptin receptor (OPRL1, Homo sapiens, UniProt P41146)
ATXN3: Ataxin-3 (ATXN3, Homo sapiens, UniProt P54252)
ADRA2C: Alpha-2C adrenergic receptor (ADRA2C, Homo sapiens, UniProt P18825)
PIK3C3: Phosphatidylinositol 3-kinase catalytic subunit type 3 (PIK3C3, Homo sapiens, UniProt Q8NEB9)

CN(CCN1CCC(OC(=O)Nc2ccccc2-c2ccccc2)CC1)C(=O)c1ccc(CN2CCC(C(N)=O)CC2)cc1
inhibition (OPRL1; ligand displacement; radioligand; 1 µM): 0%

Clc1ccc2c(C3CCN(CCc4c[nH]c5ccccc45)CC3)c[nH]c2c1
inhibition (cGMP-inhibited 3',5'-cyclic phosphodiesterase 3A (PDE3A, Homo sapiens, UniProt Q14432); enzyme activity; inhibitor; 10 µM): -1%

CCOC(=O)c1ccc(OC(=O)CCCCCNC(=N)N)cc1
inhibition (ATXN3; enzyme activity; inhibitor; 10 µM): 3%

O=C(Nc1cccnn1)N1CCN([C@@H]2CCOc3cc(C(F)(F)F)ccc32)CC1
inhibition (ADRA2C; cell-free assay; 20 µM): 23%

c1ccc(C(NCCNC(c2ccccc2)c2ccccc2)c2ccccc2)cc1
inhibition (Apelin receptor (APLNR, Homo sapiens, UniProt P35414); cell-free assay; 10 µM): 46%

C#Cc1n[nH]c2c(-c3cn([C@@H](C)c4ccccc4)c(=O)[nH]c3=O)cc(F)cc12
inhibition (Phosphatidylinositol 4-phosphate 3-kinase C2 domain-containing subunit alpha (PIK3C2A, Homo sapiens, UniProt O00443); enzyme activity; inhibitor; 0.1 µM): 11.7%

Cn1cc(-c2cc(F)cc(N3CCn4c(cc5c4CCCC5)C3=O)c2CO)cc(Nc2ccc(N3CCN(C4COC4)CC3)cn2)c1=O
inhibition (Serine/threonine-protein kinase PAK 3 (PAK3, Homo sapiens, UniProt O75914); enzyme activity; inhibitor; 0.1 µM): 16%

CN(C)C(=O)COC(=O)Cc1ccc(OC(=O)c2ccc(NC(=N)N)cc2)cc1
inhibition (ATXN3; enzyme activity; inhibitor; 10 µM): 3%

Cn1cc(-c2cccc(N3CCc4c(sc5c4CC(C)(C)C5)C3=O)c2CO)cc(Nc2ccncn2)c1=O
inhibition (PIK3C3; enzyme activity; inhibitor; 1 µM): 0%

COCc1c(-c2cc3cc(C)cc(OC)c3s2)c2c(N)ncnn2c1CN1CCNC(=O)C1
inhibition (ADRA2C; ligand displacement; radioligand; 10 µM): 31%

CCN(CC)CCCC[C@H](NC(=O)[C@H](CC(C)C)NC(=O)[C@H](C)NC(=O)[C@H](Cc1ccccc1)NC(=O)c1ccc(C(C)(C)C)cc1)C(=O)N[C@@H](CO)C(=O)OC
inhibition (OPRL1; ligand displacement; radioligand; 10 µM): 23%

COc1cc(Nc2ncc(F)c(Nc3ccc4c(n3)NC(=O)C(C)(C)O4)n2)cc(OC)c1OC
inhibition (Serine/threonine-protein kinase RIO2 (RIOK2, Homo sapiens, UniProt Q9BVS4); binding; 10 µM): 83%

C#Cc1n[nH]c2c(-c3cn([C@@H](C)c4ccccn4)c(=O)[nH]c3=O)cc(F)cc12
inhibition (PIK3C3; enzyme activity; inhibitor; 0.1 µM): 8.6%
